PGC1a Ac signal: raises PGC1a acetylation signal in U2OS cells; U2OS PGC1a acetylation AlphaScreen, overnight; 0.21% of 350,000 active; activation, % at 15.6 µM;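 active means every replicate reaching activation of at least 50%, whatever the mean replicate activation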;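 further: hits raise the AlphaScreen acetylation signal above neutral controls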
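Incubation: overnight compound treatment, 37 °C. System: U2OS cells transduced with flag-tagged PGC1a and GCN5 acetyltransferase. Detection: AlphaScreen lysate read. Compound: single-point compound dosing.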
An asterisk follows results filed as active. This excerpt belongs to a sample that is enriched for hits.

SMILES | PGC1a Ac signal
COc1ccccc1-c1ccc([C@@H]2[C@H](CO)N(C(C)=O)C23CN(C(C)=O)C3)cc1 | -58
O=C(NCC[C@@H]1CC[C@H](NS(=O)(=O)c2ccccc2)[C@@H](CO)O1)c1ccccc1F | -53
C=CCSc1nccc(-c2cc(Cl)sc2Cl)n1 | 51*
C[C@H](CO)N1C[C@H](C)[C@H](CN(C)Cc2ccc(Oc3ccccc3)cc2)Oc2c(NC(=O)Nc3ccc4c(c3)OCO4)cccc2C1=O | -40
NS(=O)(=O)c1ccc(CCNC2CC(=O)N(Cc3ccccc3)C2=O)cc1 (configuration not stated) | -46
COc1cccc(-c2csc(N3CCN(C(=S)Nc4ccccc4Cl)CC3)n2)c1 | 67*
COc1ccccc1Oc1ccc2c(c1)C(=O)N(c1ccc(C)cc1)C2=O | -104
COc1ccc(OC)c(Nc2ccc(C(=O)O)cc2[N+](=O)[O-])c1 | -42
Cc1cc(OCC(=O)NNC(=O)c2cnccn2)cc(C)c1Cl | -85
COc1ccc(C2c3c(-c4ccccc4O)n[nH]c3C(=O)N2CCc2ccc(OC)c(OC)c2)cc1 (configuration not stated) | 63*
COc1cc(/C=C/c2cccc[n+]2C)ccc1OCC(=O)Nc1ccccc1 | -42
COc1ccc(-c2cnc3c(c2)C(=O)N([C@H](C)CO)C[C@H](C)[C@@H](CN(C)C(=O)C2CC2)O3)cc1 | -111
CCOC(=O)N1CCN(C(=O)C(NS(=O)(=O)c2cccc3nsnc23)c2ccccc2)CC1 (configuration not stated) | 59*
CCOC(=O)c1c(CN2CCN(CC#N)CC2)n(C)c2cc(Br)c(OC)cc12 | 69*
O=C(c1ccccc1Cl)N1CCNCC1 | -67
COc1cccc(-c2ccc(C3[C@@H]4CN(S(=O)(=O)c5cccc(OC)c5)C[C@H]3N4)cc2)c1 (some centres not stated) | 57*
COc1ccccc1/C=C1\SC(=O)N(CCC(=O)NCCCn2ccnc2)C1=O | 214*
CSCC(O)Cn1[nH]c(=O)c2cc(Cl)c(Cl)cc2c1=O (configuration not stated) | -84
CN(c1ccccc1)S(=O)(=O)c1ccc(Cl)nc1 | -44
Cc1ccc(/C=N/N2CCN(Cc3ccccc3)CC2)cc1 | -54
CNc1ccc2ncc(-c3ccc(OC)c(OC)c3)n2n1 | -58
C[C@@H]1CN([C@H](C)CO)C(=O)CCCn2cc(nn2)CO[C@@H]1CN(C)C(=O)NC1CCCC1 | -46
CN1C(C(=O)Nc2ccccn2)=C(O)c2sc(Cl)cc2S1(=O)=O | -53
O=C(Nc1cccc(S(=O)(=O)N2CCCCC2)c1)c1ccc([N+](=O)[O-])o1 | 226*
Cc1nc([N+](=O)[O-])c(Br)n1Cc1ccc(Cl)c(Cl)c1 | 90*
SMILES | PGC1a Ac signal
Cc1nc2ccccc2nc(C)c1=NO | -48
CCOC(=O)CSc1nnc(-c2ccc(OC)cc2)n1CC | 100*
C=C1C(=O)C=C[C@]2(C)C[C@@H]3OC(=O)[C@](C)(O)[C@H]3C[C@@H]12 | 178*
O=C(Nc1cccc(F)c1)N1C[C@@H]2N[C@H](C1)C2c1ccc(-c2ccc(F)cc2)cc1 (some centres not stated) | 73*
N#C/C(=C(/O)c1ccco1)c1nc2ccccc2[nH]1 | 61*
CCN(CC)CCNc1nc(-c2ccc(OC)cc2)c(-c2ccc(OC)cc2)s1 | -45
Cc1ccc(S(=O)(=O)/N=C2/C=C(Sc3ncn[nH]3)C(=O)c3ccccc32)cc1 | -77
COc1cccc(CN2C[C@@H]3N[C@H](C2)C3c2ccc(-c3ccccc3OC)cc2)c1 (some centres not stated) | 58*
C[C@H](NC(=O)C[C@H]1C[C@@H]2c3cc(NC(=O)Nc4ccc(C(F)(F)F)cc4)ccc3O[C@@H]2[C@@H](CO)O1)c1ccccc1 | -44
COc1cccc(-n2nnnc2S(C)(=O)=O)c1 | 200*
Cn1nc(C(=O)N2CCCCC2)c2c1-c1ccccc1S(=O)(=O)C2 | -48
Cc1ccc(NC2=C/C(=N\S(=O)(=O)c3cccs3)c3ccccc3C2=O)c(C)c1 | -93
COc1ccccc1C(=O)/C=C/c1ccc(N2CCCCC2)c([N+](=O)[O-])c1 | 187*
COc1ccc(NC(=O)CSC2CC(=O)N(c3ccc4c(c3)OCCO4)C2=O)cc1 (configuration not stated) | 55*
NC1=C(Br)C(=O)c2ncccc2C1=O | -87
O=C(NCc1cccnc1)/C(=C\c1ccc(-c2ccc(Cl)c(Cl)c2)o1)S(=O)(=O)c1ccccc1 | -59
CN1CCN(/N=C/c2ccc(N(c3ccccc3)c3ccccc3)cc2)CC1 | -56
COc1cc(O)c(C(CC(=O)N2CCOCC2)c2ccc(N(C)C)cc2)c(OC)c1 (configuration not stated) | -49
O=C(O)c1ccc2c(c1)OCCCO2 | -44
CC(C)C#Cc1cnc2c(c1)C(=O)N([C@H](C)CO)C[C@H](C)[C@H](CN(C)C(=O)c1ccccn1)O2 | -45
O=C(CSc1nnc(-c2ccncc2)n1-c1ccc(Cl)cc1)NCc1cccs1 | 81*
Cc1ccc(C(=O)c2cncc(Br)c2)cc1 | -42
O=C1C2C3CCC(C3)C2C(=O)N1CNc1ccc(F)cc1 (configuration not stated) | -47
C[C@H]1CN([C@@H](C)CO)C(=O)CCCn2nncc2CO[C@@H]1CN(C)C(=O)Nc1ccccc1 | -50
CC(=O)Nc1sc2c(c1-c1nc3ccccc3s1)CN(C(C)C)CC2 | -52
SMILES | PGC1a Ac signal
O=C(NC(Nc1cc(C(F)(F)F)ccc1Cl)C(=O)c1ccccc1)c1ccccc1 (configuration not stated) | 100*
CCOC(=O)C1CCCN(C(=O)CSc2ccc(Br)cc2)C1 (configuration not stated) | -78
O=C(CN1CCC(n2nnc3cc(F)ccc32)CC1)Nc1ccc2c(c1)CCC2 | 103*
Cc1cc(C)cc(NC(=O)c2ccc([N+](=O)[O-])o2)c1 | 247*
CC(=O)c1cccc(-c2ccnc3c2CC(C(=O)Nc2ccc4c(c2)OCO4)O3)c1 (configuration not stated) | 58*
CN(NC(=O)c1ccccc1)C1=NS(=O)(=O)c2ccccc21 | -40
Cc1ccc(/C(N)=N/OC(=O)c2ccco2)cc1 | 62*
CSCCC(NC(=O)OC(C)(C)C)C(=O)Oc1ccc2c(=O)c(-c3ccc4c(c3)OCCO4)coc2c1 (configuration not stated) | 73*
Cn1c(=O)c2c(ncn2CC(=O)O)n(C)c1=O | -43
O=C(Cn1cnc2c(nnn2Cc2ccc(Cl)cc2)c1=O)c1ccccc1 | -50
O=S(=O)(c1ccc(NC(=S)NCc2cccnc2)cc1)N1CCCCC1 | 89*
Cc1ccccc1Nc1ncnc2c1cnn2-c1ccccc1 | -63
O=C(COC(=O)Cc1ccc(S(=O)(=O)N2CCOCC2)s1)NCCc1ccccc1 | -41
